For seven compounds, MIC results are on record in ChEMBL document CHEMBL1135349, “Synthesis and evaluation of novel pyrrolidinyl sordaricin derivatives as antifungal agents” (2002).

Holding throughout (type): functional
The subject of assay [1] is Candida albicans. As to the kind of experiment: Minimum concentration required to inhibit the growth of Candida albicans SANK51486 was determined. In short, it runs like this:
(§1)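 Yeast cells grown in microplates in RPMI1640 buffered to pH 7.0 at 35 °C, without serum. The MIC is the lowest concentration that inhibits growth by 80%.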

For assay [2], the system named is Candida albicans. As to the kind of experiment: Minimum concentration required to inhibit the growth of Candida albicans TIMM3164 was determined. The method in brief: as §1
The next assay deals with Cryptococcus neoformans. As to the kind of experiment: Minimum concentration required to inhibit the growth of Cryptococcus neoformans TIMM1855 was determined. In short, it runs like this:
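Medium was yeast nitrogen base buffered at pH 7.0, with microplates incubated at 35 °C. The MIC was defined as the lowest concentration producing 80% growth inhibition.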

For assay [3], the system named is Candida albicans. As to the kind of experiment: Minimum concentration required to inhibit the growth of Candida albicans ATCC 24433 was determined in the presence of horse serum (20%). The method in brief:
(§2)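 Run in RPMI1640 buffered at pH 7.0 with 20% horse serum added for the incubation, in microplates at 35 °C. The MIC is the lowest concentration inhibiting growth by 80%.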

The next assay has as its system Candida parapsilosis. Put plainly: Minimum concentration required to inhibit the growth of Candida parapsilosis ATCC 90018 was determined. The following applies: Lodderomyces parapsilosis. In short, it runs like this:
as §1

The next assay concerns Candida tropicalis. As to the kind of experiment: Minimum concentration required to inhibit the growth of Candida tropicalis ATCC750 was determined. In short, it runs like this: as §1
The next assay has as its system Nakaseomyces glabratus. Put plainly: Minimum concentration required to inhibit the growth of Candida glabrata ATCC 90030 was determined. In short, it runs like this:
as §1

For assay [4], the system named is Candida albicans. Put plainly: Minimum concentration required to inhibit the growth of Candida albicans ATCC 64550 was determined. The method in brief:
as §1

For assay [5], the system named is Candida albicans. Put plainly: Minimum concentration required to inhibit the growth of Candida albicans SANK51486 was determined in the presence of horse serum (20%). In short, it runs like this:
as §2

For assay [6], the system named is Candida albicans. As to the kind of experiment: Minimum concentration required to inhibit the growth of Candida albicans ATCC 24433 was determined. In short, it runs like this:
as §1

The subject of the next assay is Aspergillus fumigatus. As to the kind of experiment: Minimum concentration required to inhibit the growth of Aspergillus fumigatus ATCC 26430 was determined. In short, it runs like this:
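Microplate broth assay in RPMI1640 buffered at pH 7.0, incubated at 30 °C. The MIC was taken as the lowest test concentration giving 80% growth inhibition.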

≈ marks a conversion by molar mass, not a printed value.

What is called MIC is the lowest concentration that inhibits growth of the organism. Turning to `C=C(C)CN1C[C@H](OCC23C[C@@H]4[C@H](C)CC[C@H]4C4(C=O)CC2C=C(C(C)C)C34C(=O)O)O[C@H](C)[C@@H](OC)C1` (some centres undefined), the MIC was 0.02 µg/mL (≈ 0.0378 µM) in the assay with Candida albicans [1]; 0.03 µg/mL (≈ 0.0566 µM) against Candida albicans [2]; 0.25 µg/mL (≈ 0.472 µM) in the assay on Cryptococcus neoformans; 0.5 µg/mL in the assay on Candida albicans [3]; > 16 µg/mL against Candida parapsilosis; 0.13 µg/mL (≈ 0.245 µM) in the assay with Candida tropicalis. In addition, the MIC in the assay with Nakaseomyces glabratus is 0.25 µg/mL (≈ 0.472 µM); against Candida albicans [4], 0.03 µg/mL (≈ 0.0566 µM); in the assay on Candida albicans [5], 0.25 µg/mL; with Candida albicans [6], 0.03 µg/mL (≈ 0.0566 µM); against Aspergillus fumigatus, > 16 µg/mL.
`C/C=C/C=C\C(=O)O[C@H]1[C@H](O)[C@H](OCC23C[C@@H]4[C@H](C)CC[C@H]4C4(C=O)CC2C=C(C(C)C)C34C(=O)O)O[C@H](C)[C@H]1OC` (some centres undefined): the MIC in the assay on Candida albicans [1] is 0.25 µg/mL (≈ 0.426 µM); with Candida albicans [2], 0.5 µg/mL (≈ 0.852 µM); in the assay with Cryptococcus neoformans it was 0.25 µg/mL (≈ 0.426 µM); in the assay on Candida albicans [3], 4 µg/mL; against Candida parapsilosis, > 4 µg/mL; with Candida tropicalis it was 0.5 µg/mL (≈ 0.852 µM). The MIC was > 4 µg/mL in the assay with Nakaseomyces glabratus, 0.5 µg/mL (≈ 0.852 µM) against Candida albicans [4], 0.5 µg/mL (≈ 0.852 µM) with Candida albicans [6] and > 4 µg/mL in the assay on Aspergillus fumigatus.
On to `COc1ccc(CN2C[C@H](OCC34C[C@@H]5[C@H](C)CC[C@H]5C5(C=O)CC3C=C(C(C)C)C45C(=O)O)C[C@@H]2C)cc1` (some centres undefined), for which the MIC against Candida albicans [1] is 0.25 µg/mL (≈ 0.467 µM); with Candida albicans [2], 0.5 µg/mL (≈ 0.933 µM); against Cryptococcus neoformans, > 16 µg/mL; in the assay on Candida albicans [3], 1 µg/mL; against Candida parapsilosis it was > 16 µg/mL; in the assay on Candida tropicalis it was 4 µg/mL (≈ 7.47 µM). For the same compound, the minimal inhibitory concentration (MIC) in the assay with Nakaseomyces glabratus was 16 µg/mL (≈ 29.9 µM); in the assay on Candida albicans [4] it was 0.5 µg/mL (≈ 0.933 µM); with Candida albicans [5], 0.5 µg/mL; in the assay with Candida albicans [6], 0.5 µg/mL (≈ 0.933 µM); against Aspergillus fumigatus, > 16 µg/mL.
Regarding `CC(C)C1=CC2CC3(C=O)[C@@H]4CC[C@@H](C)[C@H]4CC2(CS[C@@H]2C[C@H](C)N(Cc4ccccc4)C2)C13C(=O)O` (some centres undefined), the MIC in the assay on Candida albicans [1] was 0.25 µg/mL (≈ 0.479 µM); in the assay with Candida albicans [2], 1 µg/mL (≈ 1.92 µM); in the assay with Cryptococcus neoformans, > 16 µg/mL; in the assay on Candida albicans [3], 8 µg/mL; against Candida parapsilosis, > 16 µg/mL; in the assay on Candida tropicalis, 4 µg/mL (≈ 7.67 µM). In addition, the MIC was > 16 µg/mL in the assay on Nakaseomyces glabratus; 1 µg/mL (≈ 1.92 µM) in the assay on Candida albicans [4]; 4 µg/mL in the assay on Candida albicans [5]; 0.5 µg/mL (≈ 0.958 µM) against Candida albicans [6]; > 16 µg/mL in the assay with Aspergillus fumigatus.
For `CC(C)C1=CC2CC3(C=O)[C@@H]4CC[C@@H](C)[C@H]4CC2(CO[C@@H]2C[C@H](C)N(Cc4ccccc4)C2)C13C(=O)O` (some centres undefined), the MIC against Candida albicans [1] is 0.5 µg/mL (≈ 0.989 µM); against Candida albicans [2], 2 µg/mL (≈ 3.95 µM); with Cryptococcus neoformans, > 16 µg/mL; in the assay with Candida albicans [3] it was 4 µg/mL; against Candida parapsilosis, > 16 µg/mL; against Candida tropicalis, 8 µg/mL (≈ 15.8 µM). For the same compound, the MIC was > 16 µg/mL against Nakaseomyces glabratus; 2 µg/mL (≈ 3.95 µM) in the assay on Candida albicans [4]; 1 µg/mL in the assay with Candida albicans [5]; 1 µg/mL (≈ 1.98 µM) against Candida albicans [6]; > 16 µg/mL in the assay on Aspergillus fumigatus.
Regarding `CC(C)C1=CC2CC3(C=O)[C@@H]4CC[C@@H](C)[C@H]4CC2(CO[C@@H]2C[C@H](C)N(Cc4ccc5c(c4)OCO5)C2)C13C(=O)O` (some centres undefined), the MIC in the assay on Candida albicans [1] was 0.13 µg/mL (≈ 0.236 µM); with Candida albicans [2], 0.5 µg/mL (≈ 0.91 µM); against Cryptococcus neoformans, > 16 µg/mL; in the assay with Candida albicans [3], 1 µg/mL; against Candida parapsilosis, > 16 µg/mL; with Candida tropicalis, 4 µg/mL (≈ 7.28 µM). Further, the MIC was > 16 µg/mL with Nakaseomyces glabratus; 0.5 µg/mL (≈ 0.91 µM) with Candida albicans [4]; 0.5 µg/mL in the assay with Candida albicans [5]; 0.25 µg/mL (≈ 0.455 µM) with Candida albicans [6]; > 16 µg/mL with Aspergillus fumigatus.
`OC(Cn1cncn1)(Cn1cncn1)c1ccc(F)cc1F` [FLUCONAZOLE]: the MIC in the assay with Candida albicans [1] is 0.25 µg/mL (≈ 0.816 µM); in the assay on Candida albicans [2], > 4 µg/mL; in the assay with Cryptococcus neoformans, > 4 µg/mL; in the assay on Candida parapsilosis, 0.5 µg/mL (≈ 1.63 µM); against Candida tropicalis, 2 µg/mL (≈ 6.53 µM); against Nakaseomyces glabratus it was > 4 µg/mL. Further, the results for the MIC in the assay on Candida albicans [4], in the assay on Candida albicans [6] and against Aspergillus fumigatus were > 4 µg/mL, 0.5 µg/mL (≈ 1.63 µM) and > 4 µg/mL, respectively.
